Assays:
cathepsin K [1] = biological target: T1, cathepsin K (Homo sapiens, UniProt P43235); test: Substrate activity at recombinant human cathepsin K expressed in Escherichia coli assessed as compound cleavage at 100 uM after 2 hrs by HPLC analysis; assay type: ADME; conditions: read-out: Drug degradation
T1 sequence (P43235 whole entry): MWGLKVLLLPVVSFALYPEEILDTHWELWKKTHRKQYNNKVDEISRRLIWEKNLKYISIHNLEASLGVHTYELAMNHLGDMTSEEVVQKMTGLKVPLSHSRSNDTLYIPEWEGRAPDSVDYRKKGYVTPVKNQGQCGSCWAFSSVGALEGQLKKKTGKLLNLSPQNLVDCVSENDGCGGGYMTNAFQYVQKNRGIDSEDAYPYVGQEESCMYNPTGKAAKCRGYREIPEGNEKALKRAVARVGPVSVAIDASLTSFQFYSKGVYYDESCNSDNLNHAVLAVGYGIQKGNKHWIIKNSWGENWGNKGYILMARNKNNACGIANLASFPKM
Outline: (§1)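 Human procathepsin K, recombinant from E. coli, was activated for 40 min at room temperature in 50 mM NaOAc-HOAc with 200 mM NaCl, pH 4.1. Final assay had 0.2 µM enzyme in 50 mM MES pH 5.5, 2 mM EDTA, 4 mM DTT and 0.15% chondroitin sulfate. Conjugates or the standard substrate Cbz-Leu-Arg-AMC were at 100 µM. Incubation was at 37 °C with HPLC at UV 240 nm; cleavage was taken from release of 4-aminobenzyl alcohol and its DTT adduct.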

cathepsin K [2] = biological target: T1, cathepsin K; test: Substrate activity at recombinant human cathepsin K expressed in Escherichia coli assessed as compound cleavage at 100 uM after 1 hr by HPLC analysis; assay type: ADME; conditions: read-out: Drug degradation; outline: as §1
[3] = Stability in rat plasma assessed as parent compound remaining at 100 uM measured after 24 hrs by HPLC analysis (reference value: 49 to 86%); assay type: ADME, cell-free; conditions: read-out: Stability
[4] = Stability in rat serum assessed as parent compound remaining at 100 uM measured after 4 hrs by HPLC analysis (reference value: 93 to 97%); assay type: ADME, cell-free; conditions: read-out: Stability
[5] = Stability in rat plasma assessed as parent compound remaining at 100 uM measured after 2 hrs by HPLC analysis (reference value: 49 to 86%); assay type: ADME, cell-free; conditions: read-out: Stability
[6] = Stability in rat serum assessed as parent compound remaining at 100 uM measured after 24 hrs by HPLC analysis (reference value: 93 to 97%); assay type: ADME, cell-free; conditions: read-out: Stability
[7] = Stability in rat serum assessed as parent compound remaining at 100 uM measured after 2 hrs by HPLC analysis (reference value: 93 to 97%); assay type: ADME, cell-free; conditions: read-out: Stability
cathepsin K [8] = biological target: T2, cathepsin K (Rattus norvegicus, UniProt O35186); test: Substrate activity at recombinant rat cathepsin K expressed in Escherichia coli assessed as compound cleavage at 100 uM after 2 hrs by HPLC analysis; assay type: ADME; conditions: read-out: Drug degradation
T2 sequence (O35186 whole entry): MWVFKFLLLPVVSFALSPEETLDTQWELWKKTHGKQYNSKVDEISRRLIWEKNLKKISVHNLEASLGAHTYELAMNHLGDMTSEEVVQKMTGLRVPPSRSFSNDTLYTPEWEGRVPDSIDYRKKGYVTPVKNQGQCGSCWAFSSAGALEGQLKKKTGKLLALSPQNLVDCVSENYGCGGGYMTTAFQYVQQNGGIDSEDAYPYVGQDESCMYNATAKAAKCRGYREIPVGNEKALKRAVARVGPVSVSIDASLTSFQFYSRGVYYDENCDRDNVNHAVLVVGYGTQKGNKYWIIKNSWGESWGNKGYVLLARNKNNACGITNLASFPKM
Outline: (§2)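 Rat cathepsin K was recombinant, expressed in E. coli, and used at 0.2 µM final in 50 mM MES pH 5.5 with 2 mM EDTA, 4 mM DTT and 0.15% chondroitin sulfate. Conjugates or the standard substrate Cbz-Leu-Arg-AMC were at 100 µM and incubated at 37 °C. Aliquots were run by HPLC at UV 240 nm. Cleavage was calculated from the appearance of 4-aminobenzyl alcohol plus its DTT-trapped adduct.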

[9] = Stability in rat plasma assessed as parent compound remaining at 100 uM measured after 4 hrs by HPLC analysis (reference value: 49 to 86%); assay type: ADME, cell-free; conditions: read-out: Stability
cathepsin K [10] = biological target: T2, cathepsin K; test: Substrate activity at recombinant rat cathepsin K expressed in Escherichia coli assessed as compound cleavage at 100 uM after 20 hrs by HPLC analysis; assay type: ADME; conditions: read-out: Drug degradation; outline: as §2
cathepsin K [11] = biological target: T1, cathepsin K; test: Substrate activity at recombinant human cathepsin K expressed in Escherichia coli assessed as compound cleavage at 100 uM after 3 hrs by HPLC analysis; assay type: ADME; conditions: read-out: Drug degradation; outline: as §1
cathepsin K [12] = biological target: T2, cathepsin K; test: Substrate activity at recombinant rat cathepsin K expressed in Escherichia coli assessed as compound cleavage at 100 uM after 1 hr by HPLC analysis; assay type: ADME; conditions: read-out: Drug degradation; outline: as §2
[13] = Stability in rat serum assessed as parent compound remaining at 100 uM measured after 1 hr by HPLC analysis (reference value: 93 to 97%); assay type: ADME, cell-free; conditions: read-out: Stability
[14] = Stability in rat plasma assessed as parent compound remaining at 100 uM measured after 1 hr by HPLC analysis (reference value: 49 to 86%); assay type: ADME, cell-free; conditions: read-out: Stability
Bone [15] = test: Drug uptake in Sprague-Dawley rat bone at 0.2 uci, iv administered as single dose using 14C-labeled compound after 4 hrs; assay type: ADME, organism-based, Bone element; conditions: in vivo
Bone [16] = test: Half life in iv dosed Sprague-Dawley rat bone administered as single dose using radiolabeled compound; assay type: ADME, organism-based, Bone element; conditions: in vivo
Outline: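 Female Sprague Dawley rats, about 13 weeks old on receipt, got a single tail-vein bolus of 5.0 mg/kg conjugate. The dose held 8.90 µCi [3H] and 1.77 µCi [14C] label, in 10% poloxamer 188 brought to pH 8.0 with NaHCO3 and diluted 1:1 with PBS. Groups of 3 were killed at 6 h and 1, 7, 14 and 28 days. Femurs were oxidized and counted, with skeleton taken as 8% of body weight, and label loss from bone gave half-times.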

Plasma = test: Drug metabolism in Sprague-Dawley rat plasma assessed as tritium label liberation in presence of bone powder; assay type: ADME, cell-free
Outline: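 Tritiated conjugate was incubated in rat plasma at 37 °C. At fixed times up to 24 h the mixture was stirred with bovine bone powder to adsorb intact conjugate and any cleaved bisphosphonate. The supernatant was then scintillation counted as unbound, liberated tritium.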

Bone [17] = test: Drug uptake in Sprague-Dawley rat bone at 1 mg/kg, iv after 6 hrs; assay type: ADME, organism-based, Bone element; conditions: in vivo
[18] = Solubility of the compound in phosphate buffer at 2 mg/ml; assay type: physicochemical
Outline: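 Conjugate tested for dissolution at the dosing concentration of 2 mg/mL in PBS alone, then in PBS formulations containing surfactants (PEG400, Tween, Cremaphor). Solutions were judged by visual clarity (homogeneous versus cloudy).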

Compound | metabolised at 2 h, 100 µM (cathepsin K [1]) [%] | metabolised at 1 h, 100 µM (cathepsin K [2]) [%] | remaining at 24 h, 100 µM [3] [%] | remaining at 4 h, 100 µM [4] [%] | remaining at 2 h, 100 µM [5] [%] | remaining at 24 h, 100 µM [6] [%] | remaining at 2 h, 100 µM [7] [%] | metabolised at 2 h, 100 µM (cathepsin K [8]) [%] | remaining at 4 h, 100 µM [9] [%] | metabolised at 20 h, 100 µM (cathepsin K [10]) [%] | metabolised at 1 h, 100 µM (cathepsin K [12]) [%] | remaining at 1 h, 100 µM [13] [%] | remaining at 1 h, 100 µM [14] [%] | also measured
CCCCC[C@H](O)/C=C/[C@H]1[C@H](O)CC(=O)[C@@H]1C/C=C\CCCC(=O)NCCCC(O)(P(=O)(O)O)P(=O)(O)O |  |  |  |  |  |  |  |  |  |  |  |  |  | Drug uptake (Bone [15]): 15 %ID
CCCCC[C@@H](/C=C/[C@H]1[C@H](O)CC(=O)[C@@H]1C/C=C\CCCC(=O)O)OC(=O)CSCCCC(P(=O)(O)O)P(=O)(O)O |  |  |  |  |  |  |  |  |  |  |  |  |  | t1/2 (Bone [16]): 96 to 120 h; Drug metabolism (Plasma): 15%; Drug uptake (Bone [17]): 3.5%
CCOC(=O)CCCCCCN1C(=O)CC[C@@H]1/C=C/[C@@H](OC(=O)Cc1ccc(COC(=O)N[C@@H](CC(C)C)C(=O)N[C@@H](CCCNC(=N)N)C(=O)Nc2ccc(COC(=O)NCCCC(O)(P(=O)(O)O)P(=O)(O)O)cc2)cc1)C(F)(F)c1ccccc1 |  |  |  |  |  |  |  |  |  |  |  |  |  | solubility [18]: Insoluble

Second part, led by results:

metabolised at 2 h, 100 µM (cathepsin K [1]) [%] | metabolised at 1 h, 100 µM (cathepsin K [2]) [%] | remaining at 24 h, 100 µM [3] [%] | remaining at 4 h, 100 µM [4] [%] | remaining at 2 h, 100 µM [5] [%] | remaining at 24 h, 100 µM [6] [%] | remaining at 2 h, 100 µM [7] [%] | metabolised at 2 h, 100 µM (cathepsin K [8]) [%] | remaining at 4 h, 100 µM [9] [%] | metabolised at 20 h, 100 µM (cathepsin K [10]) [%] | metabolised at 1 h, 100 µM (cathepsin K [12]) [%] | remaining at 1 h, 100 µM [13] [%] | remaining at 1 h, 100 µM [14] [%] | Compound | also measured
75 | 66 | 59 | 86 | 78 | 70 | 95 | 80 | 64 | 95 | 73 | 97 | 78 | CC(C)C[C@H](NC(=O)OCc1ccccc1)C(=O)N[C@@H](CCCNC(=N)N)C(=O)Nc1ccc(COC(=O)NCCCC(O)(P(=O)(O)O)P(=O)(O)O)cc1 | metabolised at 3 h, 100 µM (cathepsin K [11]): 79%
98 | 90 | 65 | 77 | 90 | 69 | 78 | 10 | 90 | 52 | 5 | 89 | 95 | N=C(N)NCCC[C@H](NC(=O)[C@@H]1CCCN1C(=O)OCc1ccccc1)C(=O)Nc1ccc(COC(=O)NCCCC(O)(P(=O)(O)O)P(=O)(O)O)cc1 | 

From ChEMBL document CHEMBL4038321, “Design, Synthesis, and Pharmacokinetics of a Bone-Targeting Dual-Action Prodrug for the Treatment of Osteoporosis” (J Med Chem, 2017)
